Tests used:
[1] = [14C]-AZD2014 metabolism and excretion after a single dose in rats; type: in vivo
[2] = clinical plasma pharmacokinetics; type: in vivo, human; conditions: for AUC / Cmax / half-life: human, plasma
[3] = tested on: p-4EBP1 in PBMNCs; assay: p-4EBP1 in peripheral blood mononuclear cells by flow cytometry; type: in vivo, human
[4] = tested on: p-S6; assay: p-S6 immunohistochemistry in pre- and post-treatment tumor biopsies; type: in vivo, human; conditions: 50 mg BD, post-treatment vs pre-treatment, mean H score
In short: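 Paired tumor biopsies taken before treatment and on days 8-15 of continuous oral twice-daily dosing, in a subset of expansion-cohort patients with advanced solid tumors. Patients fasted (water allowed) 2 h before and 1 h after each dose. Markers were scored by immunohistochemistry on post-treatment versus pre-treatment samples.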

[5] = tested on: SUVmax of tumors; assay: FDG PET scans at baseline and day 8; type: in vivo, human; conditions: Part B, 50 mg BD, paired FDG PET scans
[6] = tested on: MCF7 xenograft models; assay: MCF7 xenograft growth inhibition; type: in vivo
[7] = tested on: m-TORC1/2; conditions: ATP competitive m-TORC1/2 inhibitor; cited from earlier work

CNC(=O)c1cccc(-c2ccc3c(N4CCOC[C@@H]4C)nc(N4CCOC[C@@H]4C)nc3n2)c1 [AZD2014]
faecal excretion, % of dosed radioactivity [1]: ~85%
urinary excretion, % of dosed radioactivity [1]: approximately 2%
free weekly AUC, average ([2]; 50mg BD solution, converted from total exposure with MW and 5.47% free): 11.05 µM·h
Cmin SS, Gmean ([2]; 50 mg BD, n=27): 169.5 ng/mL
Cmin SS, range ([2]; 50 mg BD, n=27): 0 to 2120 ng/mL
dose proportionality of Geomean exposure (AUC and Cmax) ([2]; 25 to 100 mg): increased greater than proportionally with increasing dose
AUC ([2]; oral, 25 mg, AUC, Gmean, Single dose, N=6): 1640 ng·h/mL
AUC ([2]; oral, 25 mg, AUC, Range, Single dose, N=6): 883 to 2730 ng·h/mL
AUC ([2]; oral, 25 mg, AUCss, Gmean, Steady state, 25 mg BD, N=6): 2980 ng·h/mL
AUC ([2]; oral, 25 mg, AUCss, Range, Steady state, 25 mg BD, N=6): 1000 to 6560 ng·h/mL
Cmax ([2]; oral, 25 mg, Cmax ss, Gmean, Steady state, 25 mg BD, N=6): 747 ng/mL
Cmax ([2]; oral, 25 mg, Cmax ss, Range, Steady state, 25 mg BD, N=6): 227 to 1450 ng/mL
Cmax ([2]; oral, 25 mg, Cmax, Gmean, Single dose, N=6): 435 ng/mL
Cmax ([2]; oral, 25 mg, Cmax, Range, Single dose, N=6): 221 to 681 ng/mL
half-life ([2]; oral, 25 mg, t½, Mean, Single dose, N=6): 2.96 h
half-life ([2]; oral, 25 mg, t½, Range, Single dose, N=6): 0.88 to 6.71 h
half-life ([2]; oral, 25 mg, t½, ss, Mean, Steady state, 25 mg BD, N=6): 2.89 h
half-life ([2]; oral, 25 mg, t½, ss, Range, Steady state, 25 mg BD, N=6): 1.34 to 4.06 h
AUC ([2]; oral, 50 mg, AUC, Gmean, Single dose, N=27): 4020 ng·h/mL
AUC ([2]; oral, 50 mg, AUC, Range, Single dose, N=27): 453 to 12600 ng·h/mL
AUC ([2]; oral, 50 mg, AUCss, Gmean, Steady state, 50 mg BD, N=37): 6690 ng·h/mL
AUC ([2]; oral, 50 mg, AUCss, Range, Steady state, 50 mg BD, N=37): 1280 to 47800 ng·h/mL
Cmax ([2]; oral, 50 mg, Cmax ss, Gmean, Steady state, 50 mg BD, N=37): 1660 ng/mL
Cmax ([2]; oral, 50 mg, Cmax ss, Range, Steady state, 50 mg BD, N=37): 657 to 6410 ng/mL
Cmax ([2]; oral, 50 mg, Cmax, Gmean, Single dose, N=27): 1150 ng/mL
Cmax ([2]; oral, 50 mg, Cmax, Range, Single dose, N=27): 234 to 2840 ng/mL
half-life ([2]; oral, 50 mg, t½, Mean, Single dose, N=27): 2.48 h
half-life ([2]; oral, 50 mg, t½, Range, Single dose, N=27): 0.9 to 8.04 h
half-life ([2]; oral, 50 mg, t½, ss, Mean, Steady state, 50 mg BD, N=37): 3.01 h
half-life ([2]; oral, 50 mg, t½, ss, Range, Steady state, 50 mg BD, N=37): 1.18 to 4.8 h
AUC ([2]; oral, 70 mg, AUC, Gmean, Single dose, N=5): 8970 ng·h/mL
AUC ([2]; oral, 70 mg, AUC, Range, Single dose, N=5): 6010 to 14200 ng·h/mL
AUC ([2]; oral, 70 mg, AUCss, Range, Steady state, 70 mg BD, N=2): 7500 to 22500 ng·h/mL
Cmax ([2]; oral, 70 mg, Cmax ss, Range, Steady state, 70 mg BD, N=2): 1500 to 3870 ng/mL
Cmax ([2]; oral, 70 mg, Cmax, Gmean, Single dose, N=5): 2380 ng/mL
Cmax ([2]; oral, 70 mg, Cmax, Range, Single dose, N=5): 1440 to 3690 ng/mL
half-life ([2]; oral, 70 mg, t½, Mean, Single dose, N=5): 3.11 h
half-life ([2]; oral, 70 mg, t½, Range, Single dose, N=5): 1.35 to 5.98 h
half-life ([2]; oral, 70 mg, t½, ss, Range, Steady state, 70 mg BD, N=2): 3.63 to 4.23 h
AUC ([2]; oral, 100 mg, AUC, Gmean, Single dose, N=4): 9670 ng·h/mL
AUC ([2]; oral, 100 mg, AUC, Range, Single dose, N=4): 4770 to 16100 ng·h/mL
Cmax ([2]; oral, 100 mg, Cmax, Gmean, Single dose, N=4): 2790 ng/mL
Cmax ([2]; oral, 100 mg, Cmax, Range, Single dose, N=4): 1410 to 5050 ng/mL
half-life ([2]; oral, 100 mg, t½, Mean, Single dose, N=4): 3.23 h
half-life ([2]; oral, 100 mg, t½, Range, Single dose, N=4): 0.82 to 6.49 h
half-life ([2]; po, terminal elimination half-life, patients): ~3 h
mean % change from baseline in p-4EBP1 ([3]; 50 mg, 24 hours (12 hours after the 2nd BD dose)): −21%
mean % change from baseline in p-4EBP1 ([3]; single 50 mg dose, 6-8 hours): ~−41%
evaluable paired biopsy samples with a reduction of p-S6 levels [4]: 8/8
patients attaining a partial response (30% reduction in SUVmax) [5]: 3/11
patients with a reduction of SUVmax [5]: 8/11
total growth inhibition (TGI) ([6]; 4500 nM.h free weekly AUC): > 70%
total growth inhibition (TGI) ([6]; 17000 nM.h free weekly AUC): ≥ 100%
IC50 [7]: 2.81 nM

Reference: paper PMC4512239 (Clinical cancer research : an official journal of the …, 2015)
